Assay results pooled from the literature.
Lines come from different studies, so protocols differ.
Target: Casein kinase II subunit alpha' (CSNK2A2, Homo sapiens, UniProt P19784)

Cn1cnc(Br)c1C1=CN(c2ncnc3[nH]cnc23)CCS1
inhibition (enzyme activity; inhibitor; radiometric; 2 µM): 46.5%

C=CC(=O)Nc1cc(Nc2nccc(Nc3cc(Cl)c(F)cc3C(C)(C)O)n2)c(OC)cc1N1CC[C@@H](N(C)C)C1
inhibition (enzyme activity; inhibitor; 1 µM): -6%

c1ccc(CNc2nc(N3CCOc4ccccc43)nc3c2CCCC3)cc1
inhibition (target engagement in cells; inhibitor; chemoproteomics; 20 mM): -34.4%

Cc1cnc(NC2CCOCC2)nc1-n1cnc(C(=O)NC(CN)c2cc(F)cc(Cl)c2)c1 (stereo not drawn)
remaining activity (enzyme activity; inhibitor; radiometric; 1 µM): 97%

Cc1ccc(NC(=O)c2ccc(C)c(C(F)(F)F)c2)cc1C#Cc1nn(C2CCC(O)CC2)c2ncnc(N)c12 (stereo not drawn)
remaining signal (cell-free assay; inhibitor; 10 µM): 92%

O=C(NCCCC1CCCCC1)c1ccc(CNC(=O)c2cnn(-c3ccccc3)c2C(F)(F)F)cc1
remaining binding (cell-free assay; competition with immobilised ligand; 0.1 µM): 88%

CC(C)(C)c1nc(-c2cccc(NS(=O)(=O)c3c(F)cccc3F)c2F)c(-c2ccnc(N)n2)s1
remaining activity (enzyme activity; inhibitor; radiometric; 1 µM): 84%

CCN(CC)CCNC(=O)c1c(C)[nH]c(/C=C2\C(=O)Nc3ccc(F)cc32)c1C
inhibition (enzyme activity; inhibitor; 0.3 µM): -22%

O=C(Nc1cnn(-c2csc(C(=O)NC3COC3)c2)c1)Nc1c(F)cccc1Cl
remaining activity (enzyme activity; inhibitor; 5 µM): 96.6%

CC(C)CC(=O)N1CCc2nc(-c3ccc(Br)cc3)nc(N(C)Cc3ccccc3)c2C1
remaining binding (cell-free assay; competition with immobilised ligand; 0.1 µM): 88%

N#CCCc1ccc2c(c1)-c1[nH]c3ccc([N+](=O)[O-])cc3c1CC(=O)N2
remaining signal (cell-free assay; 0.5 µM): 92.9%

COc1cc2ncnc(Nc3ccc(Oc4ccccc4)c(C)c3C)c2cc1OC
inhibition (enzyme activity; inhibitor; 1 µM): -1%

O=C(NC[C@@H]1[C@H]2CN(C(=O)OCc3cc(C(F)(F)F)cc(C(F)(F)F)c3)C[C@@H]12)c1ccc2[nH]nnc2c1
remaining binding (cell-free assay; competition with immobilised ligand; 1 µM): 92%

Cc1ccc(C(=O)Nc2ccc(CN3CCN(C)CC3)c(C(F)(F)F)c2)cc1C#Cc1cnc2cccnn12
remaining activity (enzyme activity; inhibitor; 23.5 nM): 94%

CCN(CC)c1ccc(C2=NNC(=O)CC2C)cc1[N+](=O)[O-] (stereo not drawn)
remaining activity (enzyme activity; inhibitor; 10 µM): 103%

Cc1ccc(Nc2nccc(N(C)c3ccc4c(C)n(C)nc4c3)n2)cc1S(N)(=O)=O
inhibition (enzyme activity; inhibitor; 0.3 µM): -13%

COc1ccc2c(O[C@@H]3C[C@H]4C(=O)N[C@]5(C(=O)O)CC5/C=C\CCCCC[C@H](NC(=O)OC5CCCC5)C(=O)N4C3)cc(-c3csc(NC(=O)C(C)C)n3)nc2c1C (stereo partly drawn)
remaining binding (cell-free assay; competition with immobilised ligand; 1 µM): 100%

Cc1cc(NC(=O)c2cccc3cc(-c4cccc5[nH]nc(N)c45)ccc23)ccc1F
activity vs control (enzyme activity; inhibitor; 0.1 µM): 109%

CCS(=O)(=O)c1cc2cc(C[C@](O)(CC(C)(C)c3ccc(F)cc3C(N)=O)C(F)(F)F)[nH]c2cn1
remaining binding (cell-free assay; competition with immobilised ligand; 1 µM): 92%

COc1cc2c(Nc3ccc(Br)cc3F)ncnc2cc1OCC1CCN(C)CC1
remaining signal (cell-free assay; 0.5 µM): 96.5%

CCCOc1ccc([C@H]2[C@H](C(=O)O)[C@@H](c3ccc4c(c3)OCO4)CN2CC(=O)Nc2c(CC)cccc2CC)cc1
remaining binding (cell-free assay; competition with immobilised ligand; 1 µM): 87%

Cc1sc(C(=O)NC2COC2)cc1-n1cc(NC(=O)Nc2c(F)cccc2Cl)cn1
remaining activity (enzyme activity; inhibitor; 10 µM): 95.5%

CNC(=O)c1cc(Oc2ccc(NC(=O)Nc3ccc(Cl)c(C(F)(F)F)c3)cc2)ccn1
inhibition (enzyme activity; inhibitor; 10 µM): -30%

CNCc1ccccc1-c1csc([C@@H](C)Nc2nc(C)nc3cc(OC)c(OC)cc23)c1
remaining binding (cell-free assay; competition with immobilised ligand; 1 µM): 100%
